Results published in ChEMBL document CHEMBL5634075, “An electrophilic fragment screening for the development of small molecules targeting caspase-2” (Eur J Med Chem, 2023).
“And” between values parts separate entries of the source, which are not always exact repeats. Equal values may be shown once. The source made the active and inactive calls. The rule behind the calls is not given here. Where a SMILES comes first, the peptide text is derived from it.

Key:
[1] = biological target: T1, Caspase-2 (Homo sapiens, UniProt P42575); assay: Inhibition of recombinant cp-caspase-2 (unknown origin) using Z-VDVAD-AFC as substrate measured after 40 mins by fluorescence assay
T1 sequence (P42575 whole entry): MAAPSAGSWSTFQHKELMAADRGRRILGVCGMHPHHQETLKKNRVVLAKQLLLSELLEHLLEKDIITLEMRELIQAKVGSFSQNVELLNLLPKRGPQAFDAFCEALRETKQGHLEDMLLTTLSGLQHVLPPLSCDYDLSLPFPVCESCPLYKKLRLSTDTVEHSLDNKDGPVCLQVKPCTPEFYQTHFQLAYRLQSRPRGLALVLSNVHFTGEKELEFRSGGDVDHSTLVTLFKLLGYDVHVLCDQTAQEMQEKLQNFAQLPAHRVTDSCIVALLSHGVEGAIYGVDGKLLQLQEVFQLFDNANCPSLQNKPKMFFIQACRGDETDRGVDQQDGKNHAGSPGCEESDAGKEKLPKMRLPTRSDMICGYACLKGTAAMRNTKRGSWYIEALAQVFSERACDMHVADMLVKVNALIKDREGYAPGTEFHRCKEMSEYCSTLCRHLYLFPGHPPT
Procedure, shortened: (§1)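 Ten-point curves in duplicate, 0.4 nM–100 µM. Enzyme (5 nM caspase-2 or cp-caspase-2) in MES pH 6.5 buffer with 10 mM DTT, preincubated with compound 40 min at 37 °C. Then 5 µM Z-VDVAD-AFC. AFC read at ex 400/em 505 nm every 3 min for 1 h. Background-corrected 40-min values fitted to four-parameter sigmoidal curves. Mean ± SEM of N independent experiments.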

[2] = test system: HepG2; assay: Cytotoxicity against human HepG2 cells assessed as reduction in cell viability measured after 22 hrs by cell-titer glo assay; format: functional, cell-based
Procedure, shortened: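 HepG2 cells at 250 cells/well, 1536-well format, settled 4 h at 37 °C and 5% CO2. Compound added acoustically (50 nL), 22 h at 37 °C. CellTiter-Glo reagent added, 15 min at room temperature, then luminescence read.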

[3] = test system: HepG2; assay: Induction of GSH depletion in human HepG2 cells measured after 22 hrs by GSH-glo luminescence assay; settings: HepG2, 22 h, read-out: pIC50 (converted)
[4] = biological target: T2, Caspase-3 (Homo sapiens, UniProt P42574); assay: Inhibition of recombinant caspase-3 (unknown origin) at 125 uM using Ac-DEVD-AFC as substrate measured after 40 mins by fluorescence assay relative to control; settings: recombinant caspase-3, probe Ac-DEVD-AFC
T2 sequence (P42574 whole entry): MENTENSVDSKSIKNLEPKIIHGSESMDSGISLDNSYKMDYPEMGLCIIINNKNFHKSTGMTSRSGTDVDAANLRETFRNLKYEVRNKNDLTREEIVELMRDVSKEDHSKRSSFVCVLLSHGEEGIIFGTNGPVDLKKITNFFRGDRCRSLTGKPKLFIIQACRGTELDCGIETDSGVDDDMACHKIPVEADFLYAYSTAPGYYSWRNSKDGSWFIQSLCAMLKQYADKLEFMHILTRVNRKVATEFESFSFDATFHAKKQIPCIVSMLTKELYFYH

[5] = biological target: T2, Caspase-3; assay: Inhibition of recombinant caspase-3 (unknown origin) using Ac-DEVD-AFC as substrate measured after 40 mins by fluorescence assay
[6] = biological target: T3, Caspase-2 (Homo sapiens) (UniProt P42575); assay: Inhibition of recombinant caspase-2 (unknown origin) at 12.5 uM using Z-VDVAD-AFC as substrate measured after 40 mins by fluorescence assay relative to control
T3 sequence (whole entry): T1 sequence (P42575 whole entry)
Procedure, shortened: (§2)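 Two-point single-run screen in duplicate at 12.5 and 6.25 µM. Then 5 µM Z-VDVAD-AFC, 40 min at 37 °C, stopped with 5 M acetic acid. AFC fluorescence read at ex 400/em 505 nm, corrected for buffer+protein background.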

[7] = biological target: T1, Caspase-2; assay: Inhibition of recombinant caspase-2 (unknown origin) using Z-VDVAD-AFC as substrate measured after 40 mins by fluorescence assay; procedure, shortened: as §1
[8] = biological target: T3, Caspase-2 (Homo sapiens); assay: Covalent irreversible binding affinity to recombinant caspase-2 (unknown origin) assessed as modification at Cys320 residue measured after 1 hr by trypsin digestion based UPLC-MS/MS analysis
Procedure, shortened: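 Recombinant caspase-2 (34 µM, 15 µL) mixed with test compound (1 µL of 10 mM DMSO stock), brought to 50 µL in MES pH 6.5 caspase-2 buffer, 1 h at 37 °C. Then iodoacetamide (62 mM final) 1 h dark RT. Samples denatured in 8 M urea/5 mM DTT and re-alkylated with IAD. Trypsin digestion overnight at 37 °C with 10% acetonitrile. C18 desalting, then gradient LC-MS/MS peptide sequencing.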

[9] = biological target: T2, Caspase-3; assay: Inhibition of recombinant caspase-3 (unknown origin) at 62.5 uM using Ac-DEVD-AFC as substrate measured after 40 mins by fluorescence assay relative to control; settings: recombinant caspase-3, probe Ac-DEVD-AFC
[10] = biological target: T3, Caspase-2 (Homo sapiens); assay: Inhibition of recombinant caspase-2 (unknown origin) at 6.25 uM using Z-VDVAD-AFC as substrate measured after 40 mins by fluorescence assay relative to control; procedure, shortened: as §2
[11] = species: Homo sapiens; assay: Selectivity ratio of IC50 for recombinant caspase-3 (unknown origin) to recombinant caspase-2 (unknown origin)
[12] = biological target: T3, Caspase-2 (Homo sapiens); assay: Irreversible inhibition of recombinant caspase-2 (unknown origin) assessed as ratio of Kinact/Ki using Z-VDVAD-AFC as substrate measured after 40 mins by fluorescence assay
Procedure, shortened: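 Caspase-2 kinetic fluorometric assay with Z-VDVAD-AFC. kOBS values obtained from progress curves at four or more inhibitor concentrations. kinact/Ki then derived by two-step irreversible secondary regression (Copeland).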

[13] = test system: HepG2; assay: Induction of GSH depletion in human HepG2 cells at <10 uM measured after 22 hrs by GSH-glo luminescence assay; format: functional, cell-based
Procedure, shortened: (§3)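 HepG2 cells at 250 cells/well, 1536-well format, settled 4 h at 37 °C and 5% CO2. Compound added (50 nL), 22 h incubation. Medium removed by centrifugation. GSH-Glo reagent 30 min at RT, then Luciferin Detection Reagent 15 min at RT. Luminescence read.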

[14] = test system: HepG2; assay: Induction of GSH depletion in human HepG2 cells at >10 uM measured after 22 hrs by GSH-glo luminescence assay; format: functional, cell-based; procedure, shortened: as §3
[15] = biological target: T3, Caspase-2 (Homo sapiens); assay: Covalent irreversible binding affinity to recombinant caspase-2 (unknown origin) assessed as modification at Cys320 residue […] measured after 1 hr by trypsin digestion based UPLC-MS/MS analysis
Procedure, shortened: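 Recombinant caspase-2 (34 µM stock) incubated 1 h at 37 °C with compound (10 mM DMSO stock) in pH 6.5 MES buffer with NaCl, CHAPS, sucrose and 10 mM DTT. Free cysteines were capped with iodoacetamide (62 mM final, 1 h, dark, RT). Samples were dried, denatured in 8 M urea/DTT, re-alkylated, trypsin-digested overnight at 37 °C, C18-desalted and analysed by gradient LC-MS/MS peptide sequencing.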

Structure (SMILES) | IC50 [1] [µM] | IC50 [3] [µM] | inhibition at 40 min, 125 µM [4] [%] | IC50 [5] | inhibition [6] [%] | IC50 [7] | Activity [8] | inhibition at 40 min, 62.5 µM [9] [%] | inhibition [10] [%] | Ratio IC50 [11] | Ratio [12] | IC50 ([2]; HepG2, 22 h) [µM] | Activity [2] | Activity [13] | Activity [14] | Activity [15]
CC(=O)N[C@H](C(=O)N[C@@H](CC(=O)O)C(=O)N[C@H](C(=O)N[C@@H](C)C(=O)N[C@H](C=O)CC(=O)O)C(C)C)C(C)C (Ac-VDVAD-aldehyde) | 0.0479 |  |  |  |  |  |  |  |  |  |  |  |  |  |  | 
COc1ccc2nc(NC(=O)CCl)sc2c1 |  |  | 21.7 | > 63.1 µM | 79.7 | 5.25 µM |  |  |  | > 12 |  |  |  |  |  | 
NC(=O)CI |  |  |  |  |  |  |  |  |  |  |  |  |  |  |  | Active

Continued, in another order:

IC50 [1] [µM] | IC50 [3] [µM] | inhibition at 40 min, 125 µM [4] [%] | IC50 [5] | inhibition [6] [%] | IC50 [7] | Activity [8] | inhibition at 40 min, 62.5 µM [9] [%] | inhibition [10] [%] | Ratio IC50 [11] | Ratio [12] | Structure (SMILES) | IC50 ([2]; HepG2, 22 h) [µM] | Activity [2] | Activity [13] | Activity [14] | Activity [15]
4.9 | 1.78 | 16 | 35.5 µM and > 31.6 µM | 89 | 1.82 µM and 3.39 µM | Active | 10 | 79 |  |  | Cc1nc(-c2ccc3c(c2)CCN3C(=O)CCl)cs1 | 2.24 |  |  |  | 
 |  | 90 | 28.8 µM | 92 | 1.07 µM and 3.31 µM | Active | 59 | 86 | 27 | 4.49 10^4/M/s | O=C1CN(C(=O)CCl)c2ccccc2N1 |  | Active | inactive | Active | 
 |  | 30 | 9.55 µM | 93 | 1.29 µM | Active | 24 | 92 | 7 | 5.86 10^4/M/s | O=C(CCl)Nc1ccc(NC(=O)c2cccs2)cc1 |  |  |  |  | 
6.03 |  | 14 | > 50.1 µM | 79 | 3.16 µM | Active | 0 | 62 | > 16 |  | CN1C(=O)CN(C(=O)CCl)c2ccc(Br)cc21 |  | Active | inactive | Active | 
